{"source": "ChEMBL document CHEMBL1671676", "about": "“In vitro activity of nemonoxacin, a novel nonfluorinated quinolone, against 2,440 clinical isolates” (2009)", "format_in_all_cases": "functional", "key": {"Streptococcus pneumoniae [1]": {"tested_on": "Streptococcus pneumoniae", "experiment": "Antibacterial activity against Streptococcus pneumoniae assessed as percent cumulative susceptible isolates at minimum inhibitory concentration of 0.5 ug/ml by CLSI broth microdilution method", "set-up": "scale not given: the % may be the effect or the level left"}, "Staphylococcus aureus [2]": {"tested_on": "Staphylococcus aureus", "experiment": "Antibacterial activity against community-associated methicillin-resistant Staphylococcus aureus assessed as percent cumulative susceptible isolates at minimum inhibitory concentration of 1 ug/ml by CLSI broth microdilution method", "set-up": "scale not given: the % may be the effect or the level left"}, "Proteus mirabilis [3]": {"tested_on": "Proteus mirabilis", "experiment": "Antibacterial activity against Proteus mirabilis assessed as percent cumulative susceptible isolates at minimum inhibitory concentration of 0.06 ug/ml by CLSI broth microdilution method", "set-up": "scale not given: the % may be the effect or the level left"}, "Proteus mirabilis [4]": {"tested_on": "Proteus mirabilis", "experiment": "Antibacterial activity against Proteus mirabilis assessed as percent cumulative susceptible isolates at minimum inhibitory concentration of 8 ug/ml by CLSI broth microdilution method", "set-up": "scale not given: the % may be the effect or the level left"}, "Enterococcus faecalis": {"tested_on": "Enterococcus faecalis", "experiment": "Antibacterial activity against Enterococcus faecalis assessed as percent cumulative susceptible isolates at minimum inhibitory concentration of 32 ug/ml by CLSI broth microdilution method", "set-up": "scale not given: the % may be the effect or the level left"}, "Staphylococcus aureus [5]": {"tested_on": "Staphylococcus aureus", "experiment": "Antibacterial activity against community-associated methicillin-resistant Staphylococcus aureus assessed as percent cumulative susceptible isolates at minimum inhibitory concentration of 8 ug/ml by CLSI broth microdilution method", "set-up": "scale not given: the % may be the effect or the level left", "method_in_brief": "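Clinical isolates tested by CLSI broth microdilution using 96-well panels of doubling drug dilutions in cation-adjusted Mueller-Hinton broth with 5% lysed horse blood. MIC was read from these panels. Panel quality control used CLSI ATCC strains, including S. pneumoniae 49619, S. aureus 29213, E. faecalis 29212 and E. coli 25922. Cumulative percentages of isolates were tabulated at each MIC.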"}, "Streptococcus pneumoniae [6]": {"tested_on": "Streptococcus pneumoniae", "experiment": "Antibacterial activity against penicillin-resistant Streptococcus pneumoniae assessed as percent cumulative susceptible isolates at minimum inhibitory concentration of 1 ug/ml by CLSI broth microdilution method", "set-up": "scale not given: the % may be the effect or the level left"}, "Escherichia coli [7]": {"tested_on": "Escherichia coli", "experiment": "Antibacterial activity against Escherichia coli assessed as percent cumulative susceptible isolates at minimum inhibitory concentration of 8 ug/ml by CLSI broth microdilution method", "set-up": "scale not given: the % may be the effect or the level left"}, "[8]": {"tested_on": "Staphylococcus epidermidis", "experiment": "Antibacterial activity against methicillin-resistant Staphylococcus epidermidis assessed as percent cumulative susceptible isolates at minimum inhibitory concentration of 4 ug/ml by CLSI broth microdilution method", "set-up": "scale not given: the % may be the effect or the level left"}, "Enterococcus faecium [9]": {"tested_on": "Enterococcus faecium", "experiment": "Antibacterial activity against Enterococcus faecium assessed as percent cumulative susceptible isolates at minimum inhibitory concentration of 128 ug/ml by CLSI broth microdilution method", "set-up": "scale not given: the % may be the effect or the level left"}, "Staphylococcus aureus [10]": {"tested_on": "Staphylococcus aureus", "experiment": "Antibacterial activity against methicillin-resistant Staphylococcus aureus assessed as percent cumulative susceptible isolates at minimum inhibitory concentration of 4 ug/ml by CLSI broth microdilution method", "set-up": "scale not given: the % may be the effect or the level left"}, "Escherichia coli [11]": {"tested_on": "Escherichia coli", "experiment": "Antibacterial activity against Escherichia coli assessed as percent cumulative susceptible isolates at minimum inhibitory concentration of 256 ug/ml by CLSI broth microdilution method", "set-up": "scale not given: the % may be the effect or the level left"}, "Enterobacter cloacae": {"tested_on": "Enterobacter cloacae", "experiment": "Antibacterial activity against Enterobacter cloacae assessed as percent cumulative susceptible isolates at minimum inhibitory concentration of 0.5 ug/ml by CLSI broth microdilution method", "set-up": "scale not given: the % may be the effect or the level left"}, "[12]": {"tested_on": "Staphylococcus epidermidis", "experiment": "Antibacterial activity against methicillin-susceptible Staphylococcus epidermidis assessed as percent cumulative susceptible isolates at minimum inhibitory concentration of 1 ug/ml by CLSI broth microdilution method", "set-up": "scale not given: the % may be the effect or the level left"}, "Proteus mirabilis [13]": {"tested_on": "Proteus mirabilis", "experiment": "Antibacterial activity against Proteus mirabilis assessed as percent cumulative susceptible isolates at minimum inhibitory concentration of 64 ug/ml by CLSI broth microdilution method", "set-up": "scale not given: the % may be the effect or the level left"}, "[14]": {"experiment": "Ratio of fAUC (0 to 24 hrs) in in vitro PK/PD model at 750 mg to MIC for community-associated methicillin-resistant Staphylococcus aureus"}, "Pseudomonas aeruginosa": {"tested_on": "Pseudomonas aeruginosa", "experiment": "Antibacterial activity against Pseudomonas aeruginosa assessed as percent cumulative susceptible isolates at minimum inhibitory concentration of 256 ug/ml by CLSI broth microdilution method", "set-up": "scale not given: the % may be the effect or the level left"}, "Staphylococcus aureus [15]": {"tested_on": "Staphylococcus aureus", "experiment": "Antibacterial activity against methicillin-susceptible Staphylococcus aureus assessed as percent cumulative susceptible isolates at minimum inhibitory concentration of […] by CLSI broth microdilution method", "set-up": "scale not given: the % may be the effect or the level left"}, "Escherichia coli [16]": {"tested_on": "Escherichia coli", "experiment": "Antibacterial activity against Escherichia coli assessed as percent cumulative susceptible isolates at minimum inhibitory concentration of >=[…] by CLSI broth microdilution method", "set-up": "scale not given: the % may be the effect or the level left"}, "Staphylococcus aureus [17]": {"tested_on": "Staphylococcus aureus", "experiment": "Antibacterial activity against hospital-associated methicillin-resistant Staphylococcus aureus assessed as percent cumulative susceptible isolates at minimum inhibitory concentration of […] by CLSI broth microdilution method", "set-up": "scale not given: the % may be the effect or the level left"}, "Streptococcus pneumoniae [18]": {"tested_on": "Streptococcus pneumoniae", "experiment": "Antibacterial activity against Streptococcus pneumoniae assessed as percent cumulative susceptible isolates at minimum inhibitory concentration of […] by CLSI broth microdilution method", "set-up": "scale not given: the % may be the effect or the level left"}, "Staphylococcus aureus [19]": {"tested_on": "Staphylococcus aureus", "experiment": "Antibacterial activity against methicillin-susceptible Staphylococcus aureus assessed as percent cumulative susceptible isolates at minimum inhibitory concentration of <=0.008 ug/ml by CLSI broth microdilution method", "set-up": "scale not given: the % may be the effect or the level left"}, "Escherichia coli [20]": {"tested_on": "Escherichia coli", "experiment": "Antibacterial activity against Escherichia coli assessed as percent cumulative susceptible isolates at minimum inhibitory concentration of <=[…] by CLSI broth microdilution method", "set-up": "scale not given: the % may be the effect or the level left"}, "Staphylococcus aureus [21]": {"tested_on": "Staphylococcus aureus", "experiment": "Antibacterial activity against non-levofloxacin susceptible Staphylococcus aureus assessed as percent cumulative susceptible isolates at minimum inhibitory concentration of 8 ug/ml by CLSI broth microdilution method", "set-up": "scale not given: the % may be the effect or the level left"}, "[22]": {"tested_on": "Staphylococcus epidermidis", "experiment": "Antibacterial activity against methicillin-resistant Staphylococcus epidermidis assessed as percent cumulative susceptible isolates at minimum inhibitory concentration of […] by CLSI broth microdilution method", "set-up": "scale not given: the % may be the effect or the level left"}, "[23]": {"experiment": "Ratio of fAUC (0 to 24 hrs) in in vitro PK/PD model at 750 mg to MIC for Staphylococcus aureus"}, "Staphylococcus aureus [24]": {"tested_on": "Staphylococcus aureus", "experiment": "Antibacterial activity against methicillin-susceptible Staphylococcus aureus by CLSI M7-A7 broth microdilution method", "method_in_brief": "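Broth microdilution per CLSI guidelines on clinical isolates, using panels of doubling drug dilutions in cation-adjusted Mueller-Hinton broth with 5% lysed horse blood. MIC read per CLSI, and cumulative percentage of isolates inhibited at each concentration tabulated.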"}, "Staphylococcus aureus [25]": {"tested_on": "Staphylococcus aureus", "experiment": "Antibacterial activity against community-associated methicillin-resistant Staphylococcus aureus assessed as percent cumulative susceptible isolates at minimum inhibitory concentration of 0.06 ug/ml by CLSI broth microdilution method", "set-up": "scale not given: the % may be the effect or the level left"}, "[26]": {"tested_on": "Staphylococcus epidermidis", "experiment": "Antibacterial activity against methicillin-susceptible Staphylococcus epidermidis assessed as percent cumulative susceptible isolates at minimum inhibitory concentration of 0.06 ug/ml by CLSI broth microdilution method", "set-up": "scale not given: the % may be the effect or the level left"}, "Enterococcus faecium [27]": {"tested_on": "Enterococcus faecium", "experiment": "Antibacterial activity against Enterococcus faecium assessed as percent cumulative susceptible isolates at minimum inhibitory concentration of […] by CLSI broth microdilution method", "set-up": "scale not given: the % may be the effect or the level left"}, "Staphylococcus aureus [28]": {"tested_on": "Staphylococcus aureus", "experiment": "Antibacterial activity against methicillin-susceptible Staphylococcus aureus assessed as percent cumulative susceptible isolates at minimum inhibitory concentration of 0.03 ug/ml by CLSI broth microdilution method", "set-up": "scale not given: the % may be the effect or the level left"}, "Staphylococcus aureus [29]": {"tested_on": "Staphylococcus aureus", "experiment": "Antibacterial activity against methicillin-resistant Staphylococcus aureus assessed as percent cumulative susceptible isolates at minimum inhibitory concentration of 0.06 ug/ml by CLSI broth microdilution method", "set-up": "scale not given: the % may be the effect or the level left"}, "[30]": {"tested_on": "Staphylococcus epidermidis", "experiment": "Antibacterial activity against methicillin-susceptible Staphylococcus epidermidis assessed as percent cumulative susceptible isolates at minimum inhibitory concentration of 0.5 ug/ml by CLSI broth microdilution method", "set-up": "scale not given: the % may be the effect or the level left"}, "[31]": {"experiment": "Ratio of fAUC (0 to 24 hrs) in in vitro PK/PD model at 750 mg to MIC for penicillin-resistant Streptococcus pneumoniae"}, "Staphylococcus aureus [32]": {"tested_on": "Staphylococcus aureus", "experiment": "Antibacterial activity against hospital-associated methicillin-resistant Staphylococcus aureus assessed as percent cumulative susceptible isolates at minimum inhibitory concentration of 0.06 ug/ml by CLSI broth microdilution method", "set-up": "scale not given: the % may be the effect or the level left"}}}
{"compound": "C[C@H]1COc2c(N3CCN(C)CC3)c(F)cc3c(=O)c(C(=O)O)cn1c23.C[C@H]1COc2c(N3CCN(C)CC3)c(F)cc3c(=O)c(C(=O)O)cn1c23.O", "note": "[LEVOFLOXACIN]", "values": [{"measurement": "Activity", "setting": "Streptococcus pneumoniae [1]", "result": 69.3, "unit": "%"}, {"measurement": "Activity", "setting": "Staphylococcus aureus [2]", "result": 32, "unit": "%"}, {"measurement": "Activity", "setting": "Proteus mirabilis [3]", "result": 33.3, "unit": "%"}, {"measurement": "Activity", "setting": "Proteus mirabilis [4]", "result": 97, "unit": "%"}, {"measurement": "Activity", "setting": "Enterococcus faecalis", "result": 100, "unit": "%"}, {"measurement": "Activity", "setting": "Staphylococcus aureus [5]", "result": 96, "unit": "%"}, {"measurement": "Activity", "setting": "Streptococcus pneumoniae [6]", "result": 90.6, "unit": "%"}, {"measurement": "Activity", "setting": "Escherichia coli [7]", "result": 78.5, "unit": "%"}, {"measurement": "Activity", "setting": "[8]", "result": 11.1, "unit": "%"}]}
{"compound": "COc1c(N2C[C@@H](C)C[C@H](N)C2)ccc2c(=O)c(C(=O)O)cn(C3CC3)c12", "note": "[NEMONOXACIN]", "values": [{"measurement": "Activity", "setting": "Enterococcus faecium [9]", "result": 100, "unit": "%"}, {"measurement": "Activity", "setting": "Staphylococcus aureus [10]", "result": 65.4, "unit": "%"}, {"measurement": "Activity", "setting": "Escherichia coli [11]", "result": 99.7, "unit": "%"}, {"measurement": "Activity", "setting": "Enterobacter cloacae", "result": 90.3, "unit": "%"}, {"measurement": "Activity", "setting": "[12]", "result": 95.3, "unit": "%"}, {"measurement": "Activity", "setting": "Proteus mirabilis [13]", "result": 97, "unit": "%"}, {"measurement": "RatioAUC/MIC", "setting": "[14]", "result": 98}, {"measurement": "Activity", "setting": "Pseudomonas aeruginosa", "result": 99.3, "unit": "%"}, {"measurement": "Activity", "setting": "Staphylococcus aureus [15]", "result": 30.5, "unit": "%"}, {"measurement": "Activity", "setting": "Escherichia coli [16]", "result": 100, "unit": "%"}, {"measurement": "Activity", "setting": "Staphylococcus aureus [17]", "result": 2, "unit": "%"}, {"measurement": "Activity", "setting": "Streptococcus pneumoniae [18]", "result": 91, "unit": "%"}, {"measurement": "Activity", "setting": "Staphylococcus aureus [19]", "result": 5.6, "unit": "%"}, {"measurement": "Activity", "setting": "Escherichia coli [20]", "result": 0.2, "unit": "%"}, {"measurement": "Activity", "setting": "Staphylococcus aureus [21]", "result": 76.2, "unit": "%"}, {"measurement": "Activity", "setting": "[22]", "result": 11.1, "unit": "%"}, {"measurement": "RatioAUC/MIC", "setting": "[23]", "result": 393}, {"measurement": "MIC90", "setting": "Staphylococcus aureus [24]", "result": 0.12, "unit": "µg/mL"}, {"measurement": "Activity", "setting": "Staphylococcus aureus [25]", "result": 28, "unit": "%"}, {"measurement": "Activity", "setting": "[26]", "result": 58.1, "unit": "%"}, {"measurement": "Activity", "setting": "Enterococcus faecium [27]", "result": 15.8, "unit": "%"}, {"measurement": "Activity", "setting": "Staphylococcus aureus [28]", "result": 71.9, "unit": "%"}, {"measurement": "Activity", "setting": "Staphylococcus aureus [29]", "result": 6.3, "unit": "%"}, {"measurement": "Activity", "setting": "[30]", "result": 93, "unit": "%"}, {"measurement": "RatioAUC/MIC", "setting": "[31]", "result": "> 393"}, {"measurement": "Activity", "setting": "Staphylococcus aureus [32]", "result": 3, "unit": "%"}]}
